Assay type in all cases: functional
The species entered for test [1] is Cavia porcellus. As to the kind of experiment: Percent inhibition of SRS-A induced contraction minus percent inhibition of 25 mM KCl induced contractions at a conc of 5(uM). An outline of the steps: (§1)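 Ileum segments (proximal to Peyer's patch) from male Hartley guinea pigs (400–600 g) were held in modified Tyrode's at 37.5 °C under 95% O2-5% CO2, with isometric recording. Partially purified guinea pig SRS-A or 25 mM KCl was dosed for 60–80% maximal contraction, then reapplied after 15 min compound exposure with five bath changes. Value is percent inhibition versus vehicle controls (3 vs 3 tissues), SRS-A minus KCl.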

For test [2], the species on record is Cavia porcellus. Briefly: Percent inhibition of SRS-A induced contraction minus percent inhibition of 25 mM KCl induced contractions at a conc of 5(uM); Not statistically significant. An outline of the steps: as §1
For test [3], the species on record is Cavia porcellus. As to the kind of experiment: Percent inhibition of SRS-A induced contraction minus percent inhibition of 25 mM KCl induced contractions at a conc of 50(uM). An outline of the steps:
as §1

For test [4], the species on record is Cavia porcellus. As to the kind of experiment: Percent inhibition of SRS-A induced contraction minus percent inhibition of 25 mM KCl induced contractions at a conc of 50(uM); Not statistically significant. An outline of the steps: as §1
The species named for test [5] is Cavia porcellus. Briefly: Percent inhibition of SRS-A induced contraction minus percent inhibition of 25 mM KCl induced contractions at a conc of 5(uM); Percent enhancement of tissue contraction compared to control. A digest of the protocol:
as §1

For the molecule `CSc1ccc2c(c1Cl)CN(S(=O)(=O)NS(=O)(=O)N1CCc3ccc(SC)c(Cl)c3C1)CC2`, the Inhibition in the test listed under Cavia porcellus [1] stood at 25%.

Regarding `O=S(=O)(NS(=O)(=O)N1CCc2c(Cl)c(Cl)c(Cl)c(Cl)c2C1)N1CCc2c(Cl)c(Cl)c(Cl)c(Cl)c2C1`, the Inhibition in the test filed under Cavia porcellus [1] worked out at 14%. Consider `O=S(=O)(NS(=O)(=O)N1CCc2c(Cl)cccc2C1)N1CCc2c(Cl)cccc2C1`, for which, in the test filed under Cavia porcellus [2], the Inhibition is recorded as 8%.

`O=S(=O)(NS(=O)(=O)N1CCc2c(Br)cccc2C1)N1CCc2c(Br)cccc2C1`: in the test listed under Cavia porcellus [1], the Inhibition turned out to be 29%.

On to `O=S(=O)(NS(=O)(=O)N1CCc2c(Br)ccc(Br)c2C1)N1CCc2c(Br)ccc(Br)c2C1`, for which, in the test filed under Cavia porcellus [1], the Inhibition is given as 50%. Consider `COc1ccc(OC)c2c1CCN(S(=O)(=O)NS(=O)(=O)N1CCc3c(OC)ccc(OC)c3C1)C2`, for which the Inhibition in the test listed under Cavia porcellus [1] came to 12%.

For `O=S(=O)(NS(=O)(=O)N1CCc2cc(Cl)ccc2C1)N1CCc2cc(Cl)ccc2C1`, the Inhibition in the test listed under Cavia porcellus [1] and in the test filed under Cavia porcellus [3] was 1% each time. On to `O=S(=O)(NS(=O)(=O)N1CCc2ccccc2CC1)N1CCc2ccccc2CC1`, for which the Inhibition in the test listed under Cavia porcellus [3] turned out to be 14%. For `O=S(=O)(NS(=O)(=O)N1CCc2ccc(C(F)(F)F)c(C(F)(F)F)c2C1)N1CCc2ccc(C(F)(F)F)c(C(F)(F)F)c2C1`, in the test listed under Cavia porcellus [1], the Inhibition stood at 27%.

For `O=S(=O)(NC1Cc2ccccc2C1)NS(=O)(=O)NC1Cc2ccccc2C1`, the Inhibition in the test filed under Cavia porcellus [3] stood at 11%. As for `O=S(=O)(NS(=O)(=O)N1CCc2ccccc2C1)N1CCc2ccccc2C1`, the Inhibition in the test listed under Cavia porcellus [4] was 10%.

For the molecule `O=S(=O)(NC1CC1c1ccc(Cl)c(Cl)c1)NS(=O)(=O)NC1CC1c1ccc(Cl)c(Cl)c1` (centres undefined), the Inhibition in the test filed under Cavia porcellus [1] worked out at 42%. On to `CC1c2c(ccc(Cl)c2Cl)CCN1S(=O)(=O)NS(=O)(=O)N1CCc2ccc(Cl)c(Cl)c2C1C` (centres undefined), for which the Inhibition in the test listed under Cavia porcellus [1] is 48%. Consider `O=S(=O)(NS(=O)(=O)N1CCc2ccc([S+]([O-])C(Cl)(Cl)Cl)cc2C1)N1CCc2ccc([S+]([O-])C(Cl)(Cl)Cl)cc2C1` (centres undefined), for which, in the test filed under Cavia porcellus [1], the Inhibition is on record as 28%. As for `O=S(=O)(NC1CCCC[C@@H]1c1ccccc1)NS(=O)(=O)NC1CCCC[C@H]1c1ccccc1` (some centres undefined), the Inhibition in the test listed under Cavia porcellus [3] stood at 41%. For the molecule `O=S(=O)(NC1CC1c1ccccc1)NS(=O)(=O)NC1CC1c1ccccc1` (centres undefined), the Inhibition in the test filed under Cavia porcellus [1] stood at 17%. With `O=S(=O)(NS(=O)(=O)N1CCc2ccc(Br)cc2C1)N1CCc2ccc(Br)cc2C1`, in the test listed under Cavia porcellus [1], the Inhibition worked out at 26%. For `O=S(=O)(NS(=O)(=O)N1CCc2cc(Cl)c(Cl)c(Cl)c2C1)N1CCc2cc(Cl)c(Cl)c(Cl)c2C1`, the Inhibition in the test listed under Cavia porcellus [2] is on record as 11%.

As for `COc1ccc2c(c1OC)CN(S(=O)(=O)NS(=O)(=O)N1CCc3ccc(OC)c(OC)c3C1)CC2`, the Inhibition in the test filed under Cavia porcellus [5] is given as 5%. Turning to `O=S(=O)(NS(=O)(=O)N1CCc2ccc(Cl)c(Cl)c2C1c1ccccc1)N1CCc2ccc(Cl)c(Cl)c2C1c1ccccc1` (centres undefined), the Inhibition in the test listed under Cavia porcellus [1] turned out to be 20%. Consider `O=S(=O)(NS(=O)(=O)N1CCc2ccc(Cl)c(Cl)c2C1Cc1ccccc1)N1CCc2ccc(Cl)c(Cl)c2C1Cc1ccccc1` (centres undefined), for which the Inhibition in the test filed under Cavia porcellus [1] is recorded as 8%. For the molecule `CC(=O)c1ccc2c(c1)CN(S(=O)(=O)NS(=O)(=O)N1CCc3ccc(C(C)=O)cc3C1)CC2`, in the test filed under Cavia porcellus [2], the Inhibition turned out to be 4%.

As to `O=S(=O)(NS(=O)(=O)N1CCc2cccc(Cl)c2C1)N1CCc2cccc(Cl)c2C1`, the Inhibition in the test listed under Cavia porcellus [2] turned out to be 16%. Take `CCCCCCC1c2c(ccc(Cl)c2Cl)CCN1S(=O)(=O)NS(=O)(=O)N1CCc2ccc(Cl)c(Cl)c2C1CCCCCC` (centres undefined): the Inhibition in the test listed under Cavia porcellus [1] is -5%. Turning to `O=S(=O)(NS(=O)(=O)N1CCc2c(cccc2-c2ccccc2)C1)N1CCc2c(cccc2-c2ccccc2)C1`, in the test listed under Cavia porcellus [1], the Inhibition is recorded as 13%. In the case of `O=S(=O)(NS(=O)(=O)N1CCc2ccc(Cl)c(Cl)c2C1C1CCCC1)N1CCc2ccc(Cl)c(Cl)c2C1C1CCCC1` (centres undefined), the Inhibition in the test filed under Cavia porcellus [1] is given as 4%. Same read-out and setting: the value for `O=S(=O)(NS(=O)(=O)N1CCc2ccc(Cl)c(SC(F)(F)C(F)F)c2C1)N1CCc2ccc(Cl)c(SC(F)(F)C(F)F)c2C1` was 22%; that for `Cc1ccc2c(c1Cl)CN(S(=O)(=O)NS(=O)(=O)N1CCc3ccc(C)c(Cl)c3C1)CC2` was 34%.

For the molecule `O=S(=O)(NS(=O)(=O)N1CCc2cc(Cl)c(Cl)cc2C1)N1CCc2cc(Cl)c(Cl)cc2C1`, the Inhibition in the test filed under Cavia porcellus [1] turned out to be 40%. Same read-out and setting: the value for `O=S(=O)(NS(=O)(=O)N1CCc2ccc(Cl)c(Cl)c2C1)N1CCc2ccc(Cl)c(Cl)c2C1` was 42%. On to `O=S(=O)(NS(=O)(=O)N1CCc2ccccc21)N1CCc2ccccc21`, for which the Inhibition in the test listed under Cavia porcellus [3] is -13%. Consider `COc1ccc2c(c1)CN(S(=O)(=O)NS(=O)(=O)N1CCc3ccc(OC)cc3C1)CC2`, for which the Inhibition in the test listed under Cavia porcellus [5] is 6%. Consider `O=S(=O)(NS(=O)(=O)N1CCc2cc(Cl)ccc21)N1CCc2cc(Cl)ccc21`, for which the Inhibition in the test listed under Cavia porcellus [1] worked out at 13%. As for `O=S(=O)(NS(=O)(=O)N1CCc2ccc(Cl)c(Cl)c2C1C1CC1)N1CCc2ccc(Cl)c(Cl)c2C1C1CC1` (centres undefined), the Inhibition in the test filed under Cavia porcellus [1] came to 47%.

As for `CC1Cc2ccc(Cl)c(Cl)c2CN1S(=O)(=O)NS(=O)(=O)N1Cc2c(ccc(Cl)c2Cl)CC1C` (centres undefined), the Inhibition in the test filed under Cavia porcellus [1] came out at 18%. Turning to `COc1ccc2c(c1Cl)CN(S(=O)(=O)NS(=O)(=O)N1CCc3ccc(OC)c(Cl)c3C1)CC2`, the Inhibition in the test listed under Cavia porcellus [1] was 20%. Turning to `O=S(=O)(NS(=O)(=O)N1CCc2c(Br)cc(Br)c(Br)c2C1)N1CCc2c(Br)cc(Br)c(Br)c2C1`, in the test listed under Cavia porcellus [2], the Inhibition amounted to 7%. As to `O=S(=O)(NS(=O)(=O)N1CCc2ccc(Cl)cc2C1)N1CCc2ccc(Cl)cc2C1`, in the test listed under Cavia porcellus [1], the Inhibition is given as 18%.

As usually defined, the Inhibition is the relative decrease from the control value, in per cent.
